Published values collected from several papers.
Compare with care: the assays were run in different laboratories.
Cell line: HepG2
Observed: cell growth or viability

| SMILES | test | setting | IC50 [µM] |
| --- | --- | --- | --- |
| S=C(N/N=C/c1cccc2cc3ccccc3nc12)Nc1ccccc1 | MTT | 48 h | > 50 |
| Nc1ncnc2c1ncn2CCN1C(=O)C(=O)c2cc(Cl)ccc21 | SRB | – | 5.62 |
| CC(=O)OC[C@H]1O[C@@H](n2cc(Cn3c(C(=O)/C=C/c4ccc(F)cc4)nc4ccccc43)nn2)[C@H](OC(C)=O)[C@@H](OC(C)=O)[C@H]1OC(C)=O | LDH | 48 h | 1.61 |
| COc1cc([C@@H]2c3cc4c(cc3[C@@H](O[C@@H]3O[C@@H]5CO[C@@H](C)O[C@H]5[C@H](O)[C@H]3O)[C@H]3COC(=O)[C@H]23)OCO4)cc(OC)c1O | MTT | – | 44.5 |
| O=C1CS/C(=N\c2ccccc2Cl)N1c1nnc(-c2ccc(C(F)(F)F)cc2/N=C2\SCC(=O)N2c2ccccc2Cl)s1 | MTT | – | 55.5 |
| CNC(=S)N/N=C/c1cccc2cc3ccccc3nc12 | MTT | 48 h | 42 |
| COc1cccc2c1C(=O)c1c(O)c3c(c(O)c1C2=O)C[C@@](O)(C(=O)CO)C[C@@H]3O[C@H]1C[C@H](N)[C@H](O)[C@H](C)O1 | MTT | – | 31.2 |
| CC/C(=C(\c1ccccc1)c1ccc(OCCN(C)C)cc1)c1ccccc1 | – | – | 17.4 |
| O=C1CS/C(=N\c2ccccc2O)N1c1nnc(-c2ccc(C(F)(F)F)cc2/N=C2\SCC(=O)N2c2ccccc2O)s1 | MTT | – | 31.1 |
| CC(=O)c1nc2ccccc2n1Cc1cn([C@@H]2OC[C@@H](O)[C@H](O)[C@H]2O)nn1 | LDH | 48 h | 1.55 |
| CC(C)(C)[C@H](NC(=O)/C=C/c1ccc(OP(=O)(O)O)cc1)C(=O)N1CCC[C@H]1C(=O)N(c1ccccc1)c1ccc(I)cc1 | CCK-8 | – | 2.23 |
| CC(=O)OC[C@H]1O[C@@H](n2cc(Cn3c(C(C)=O)nc4ccccc43)nn2)[C@H](OC(C)=O)[C@@H](OC(C)=O)[C@H]1OC(C)=O | LDH | 48 h | 3.27 |
| COc1cccc2c1C(=O)c1c(O)c3c(c(O)c1C2=O)C[C@@](O)(C(=O)CO)C[C@@H]3O[C@H]1C[C@H](N)[C@H](O)[C@H](C)O1 | – | – | 0.06 |
| CCOc1ccc(Nc2c3c(nc4ccccc24)CCC3)cc1 | resazurin | 72 h | 11.3 |
| c1ccc(Cn2nc(-c3ncc(-c4ccccc4)s3)c3ccccc32)cc1 | – | 48 h | 27.7 |
| O=C1CSC(=Nc2cc(C(F)(F)F)ccc2-c2nnc(N3C(=O)CSC3=Nc3ccc([N+](=O)[O-])cc3)s2)N1c1ccc([N+](=O)[O-])cc1 | MTT | – | 73.1 |
| Fc1ccc2c(-c3ncc(-c4ccccc4)o3)nn(Cc3ccccc3)c2c1 | – | 48 h | 39.9 |
| CC(C)CNC(=S)N/N=C/c1cccc2cc3ccccc3nc12 | MTT | 48 h | > 50 |
| c1ccc(Oc2ccc(Nc3c4c(nc5ccccc35)CCC4)cc2)cc1 | resazurin | 72 h | 9.45 |
| FC(F)(F)c1ccc(-c2noc(-c3nn(Cc4ccc(Cl)cc4Cl)c4ccccc34)n2)cc1 | – | 48 h | 251 |
| CCOC(=O)c1c(-c2ccc(OC)cc2)oc2ccc(OCc3cn(Cc4ccccc4)nn3)c(CN3CCCCC3)c12 | resazurin | 18 h | 70.5 |

| SMILES | test | setting | IC50 [µM] |
| --- | --- | --- | --- |
| FC(F)(F)c1ccc(-c2nnc(-c3nn(Cc4ccc(Cl)cc4Cl)c4ccccc34)o2)cc1 | – | 48 h | 304 |
| O=C1CS/C(=N\c2ccc(F)cc2O)N1c1nnc(-c2ccc(C(F)(F)F)cc2/N=C2\SCC(=O)N2c2ccc(F)cc2O)s1 | MTT | – | 19.5 |
| c1ccc(Cn2nc(-c3nc(-c4ccccc4)n[nH]3)c3ccccc32)cc1 | – | 48 h | 60.8 |
| Cc1cccc([N+](=O)[O-])c1N=C1SCC(=O)N1c1nnc(-c2ccc(C(F)(F)F)cc2N=C2SCC(=O)N2c2c(C)cccc2[N+](=O)[O-])s1 | MTT | – | 50.1 |
| Cc1c2c(nn1C)CSCc1cc(n(C)n1)CSc1cc(c3ccccc3c1)OCCCc1c(C(=O)O)n(C)c3c-2c(Cl)ccc13 | CCK-8 | – | 50 |
| O=C(O)c1nn(Cc2ccc(Cl)cc2Cl)c2ccccc12 | – | 48 h | 74.7 |
| COc1ccc(-c2oc3ccc(O)c(CN4CCCCC4)c3c2C(=O)NCc2cn(Cc3ccccc3)nn2)cc1 | resazurin | 18 h | 116 |
| O=C1CS/C(=N\c2cc(C(F)(F)F)ccc2-c2nnc(N3C(=O)CS/C3=N\c3ccc(-c4ccccc4)cc3)s2)N1c1ccc(-c2ccccc2)cc1 | MTT | – | 87.7 |
| CSc1ccccc1-c1ccc(C(N)=O)c2[nH]c3c(c12)CC(N)CC3 (stereo not drawn) | – | – | 0.15 |
| Fc1ccc2c(-c3nnc(Cc4ccccc4)[nH]3)nn(Cc3ccc(Cl)cc3Cl)c2c1 | – | 48 h | 21.2 |
| COc1cccc(NC(=S)N/N=C/c2cccc3cc4ccccc4nc23)c1 | MTT | 48 h | > 50 |
| O=C(/C=C/c1ccc(F)cc1)c1nc2ccccc2n1Cc1cn([C@@H]2OC[C@@H](O)[C@H](O)[C@H]2O)nn1 | LDH | 48 h | 1.63 |
| COc1ccc2c(-c3ncc(-c4ccccc4)o3)nn(Cc3ccccc3)c2c1 | – | 48 h | 89.7 |
| COc1cccc2c1C(=O)c1c(O)c3c(c(O)c1C2=O)C[C@@](O)(C(=O)CO)C[C@@H]3O[C@H]1C[C@H](N)[C@H](O)[C@H](C)O1 | MTT | 75 h | 0.48 |
| N=C(CC(O)c1cc2c(F)cc(F)cc2c2cc(C(F)(F)F)ccc12)Nc1ccc(Br)cc1 (stereo not drawn) | neutral red | 24 h | 9.7 |
| CC(=O)c1nc2ccccc2n1Cc1cn([C@@H]2O[C@H](CO)[C@H](O)[C@H](O)[C@H]2O)nn1 | LDH | 48 h | 1.67 |
| CSc1ccccc1-c1cc(C(N)=O)c2[nH]c3c(c2c1)CC(N)CC3 (stereo not drawn) | – | – | 2.46 |
| COc1ccc(N(Cc2nc(-c3ccc(F)cc3)cs2)C(=O)CCCCCC(=O)NO)cc1 | MTT | 72 h | 0.97 |
| O=C1CS/C(=N\c2cc(C(F)(F)F)ccc2-c2nnc(N3C(=O)CS/C3=N\c3ccc(F)cc3)s2)N1c1ccc(F)cc1 | MTT | – | 24.1 |
| NC(=O)c1cnc(NCCc2ccc(O)c(Cl)c2)nc1NCc1ccccc1 | CCK-8 | 48 h | 1.37 |
| COc1ccc(N(Cc2csc(-c3ccccc3)n2)C(=O)CCCCCC(=O)NO)cc1 | MTT | 72 h | 0.12 |
